Most compounds without a hit are left out; they make up all but 3.1% or so of the library.
DENV2 CPE rescue: inhibitors of DENV2 cytopathic effect, primary screen, cell-based, plate reader, single concentration | AID 651640, 2012 | 1.7% of 350,000 active | DENV2-infected cells, cytopathic effect rescue | CPE inhibition, % at 9.99 µM; in the data active = CPE inhibition above about 20%, passing the limit was not always enough; inconclusive = no clear call, values can overlap the other calls; tested in BHK-21 cells;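 note: 0% = median of neutral control wells and 100% = median of positive control wells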
Ecoli rRNA inh: reduced GFP signal of wild-type E. coli, primary screen, bacterial rRNA inhibitor project, GFP/RFP fluorescence, OD600, single point | E. coli WT GFP vs humanized-ribosome RFP mutants, 24 h; hits give low values; DMSO median 0, no signal -100 | GFP signal change (wild-type ribosome), % (test concentration not listed) | 1.6% of 350,000 active;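 active = significant combined selectivity score with lowered wild-type GFP, culture density cut under 30%, mutant RFP and density less affected; inactive = any of these conditions unmet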
E-sel inducer: E-selectin induction in HUVECs, primary screen, imaging, HUVEC, immunofluorescence imaging, single point; P16581; normalized: neutral wells 0, TNF-alpha wells 100; activation, % at 7.58 µM; 0.37% of 260,000 active; AID 686992, 2013;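 active = mean E-selectin-positive cell signal at least 10% of the positive control, reached in at least 60% of replicates, without over 20% cell loss; inconclusive = no rule given, readout overlaps actives, possibly toxicity-flagged; inactive = the rest, including those meeting only one limit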
Target sequence (P16581 whole entry, looked up): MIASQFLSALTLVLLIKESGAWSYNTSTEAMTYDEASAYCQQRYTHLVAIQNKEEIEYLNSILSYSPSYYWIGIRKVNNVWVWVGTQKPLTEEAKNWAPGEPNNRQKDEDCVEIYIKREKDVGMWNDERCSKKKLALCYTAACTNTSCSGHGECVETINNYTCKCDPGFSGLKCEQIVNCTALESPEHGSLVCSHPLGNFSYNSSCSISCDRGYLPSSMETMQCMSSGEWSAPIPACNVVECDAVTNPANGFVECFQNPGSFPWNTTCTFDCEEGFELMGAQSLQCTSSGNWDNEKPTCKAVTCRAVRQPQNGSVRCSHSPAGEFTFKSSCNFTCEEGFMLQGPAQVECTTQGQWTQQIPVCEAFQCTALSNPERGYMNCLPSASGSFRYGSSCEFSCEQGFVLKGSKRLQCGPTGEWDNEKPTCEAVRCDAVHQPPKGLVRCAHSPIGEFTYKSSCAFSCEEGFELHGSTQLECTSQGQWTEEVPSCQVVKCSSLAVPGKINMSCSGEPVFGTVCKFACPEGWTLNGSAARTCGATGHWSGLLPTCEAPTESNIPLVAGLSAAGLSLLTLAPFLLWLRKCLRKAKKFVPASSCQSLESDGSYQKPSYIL
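Assay system: HUVEC, human umbilical vein endothelial cells / Amount: 3,000 HUVEC/well / Controls: TNF-alpha positive control, DMSO neutral control / Compound dosing: single concentration / Medium: EGM-2 over gelatin coat / Evaluation: percent E-selectin-positive cells / Signal: immunofluorescence imaging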
miR-122 sensor: miR-122 Renilla sensor signal increase in Huh7, primary screen, miR-122 inhibitor project, cell-based, single point, plate reader. 0.3% of 340,000 active. AID 602342, 2012. Huh7 miR-122 Renilla luciferase sensor, 48 h; neutral wells = 0, positive control = 100. activation (reporter increase), % at 12.5 µM;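 active = mean replicate activation score at least 90 and every replicate individually at or above 90; inconclusive = only one of the two criteria met; inactive = neither criterion met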;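 note: higher luciferase means less miR-122 activity so hits act as miR-122 inhibitors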
Cneo AK release: Cryptococcus neoformans cell lysis inducers, primary screen, AK release luminescence, single concentration | C. neoformans lysis, adenylate kinase release luminescence, 4 h; normalised: neutral wells 0, clomiphene wells 100 | lysis activity, % at 15 µM | 0.2% of 360,000 active | AID 651654, 2012;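 active = mean lysis activity across replicates of at least 80%, whatever share of replicates individually reach that level; inactive = mean lysis activity below 80%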
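Assay system: Cryptococcus neoformans yeast cells / Dosing: single-point compound dose / Timing: 4 h at 37 °C static, read 1 h later / Measured by: luminescence of released adenylate kinase using an AK detection reagent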
Active calls of the source: *; ? = inconclusive; . = not tested or not shown; ! = not confirmed by another sample; [ ] = dose if it differs, or a comment.

SMILES	DENV2 CPE rescue	Ecoli rRNA inh	E-sel inducer	miR-122 sensor	Cneo AK release
C[C@H]1[C@@H](Cc2cc(Cl)cc(Cl)c2)N(c2ccccc2)c2ccccc2CN1Cc1ccccc1	43.4*	-15.7	0.8	.	.
COc1ccc(S(=O)(=O)N2CCC(O)(c3ccc(Cl)cc3)CC2)cc1OC	-7.6	-23.6*	0.9	-1.6	.
CCN(C(=O)C(C)OC(=O)C1C(C(=O)OC)=C(C)NC(C)=C1C(=O)OC)c1ccccc1 (stereo not drawn)	-5.3	19.4	0.0	-5.0	5.1
COc1ccc(-c2sc3ccc(OC)cc3c2C#Cc2cncn2C)cc1	-7.3	7.6	0.5	32.6	0.5
O=C(C1=C(Nc2ccccc2)c2ccccc2S(=O)(=O)N1)c1ccccc1	-1.9	-19.4*	.	.	.
COc1ccc(C(=O)c2cn[nH]c2-c2cc(C)ccc2O)cc1	?	-16.1*	0.5	9.4	-1.0
Cc1cc(C)c(C(=O)NC2CCCc3c2cnn3-c2ccc(C)c(C)c2)c(=O)[nH]1 (stereo not drawn)	106.2*	3.5	0.2	10.9	-3.1
COc1cc(NC(=O)c2ccc(Cl)cc2)c(OC)cc1NC(=O)CN1CCOCC1	.	.	.	4.1	.
C[C@@H]1CN([C@H](C)CO)C(=O)c2cc(NS(=O)(=O)c3cn(C)cn3)ccc2O[C@H]1CN(C)C(=O)Nc1ccc2c(c1)OCO2	2.5	-3.7	255.3*	-0.1[16.7 µM]	-1.0
C[C@H](CO)N1C[C@H](C)[C@H](CN(C)CC2CCCCC2)Oc2c(NS(=O)(=O)c3cn(C)cn3)cccc2C1=O	-1.8	0.4	8.9	15.9[16.7 µM]	21.0
COc1ccccc1S(=O)(=O)N1CC[C@H]2[C@H](CO)Nc3ccc(-c4ccccc4F)cc3[C@H]21	20.9*	1.1	0.5	5.5[16.7 µM]	3.1
Cc1ccc([N+](=O)[O-])cc1S(=O)(=O)NCCc1c(C)[nH]c2c(C)cccc12	3.9	-20.2*	-0.1	-4.8	-0.8
CN(CC(=O)Nc1cccc(F)c1)C(=O)CN1c2cccc3cccc(c23)S1(=O)=O	-11.5	-40.4*	-1.4	.	0.9
CCCCCCSC1=C(C#N)C(=O)NC2(CCCCC2)S1	.	.	.	-8.3	1.4
CN(C)c1ccc(C=C2C=Cc3ccccc32)cc1	-3.4	3.0	.	.	0.3
Cc1cccc(N2C(=O)C(O)=C(C(=O)c3cccs3)C2c2ccc(Cl)cc2)n1 (stereo not drawn)	4.1	-33.8*	-0.1	.	.
COc1cccc(CNC(=O)C[C@H]2CC[C@@H](NC(=O)C3CCC3)[C@H](CO)O2)c1	35.5*	0.8	-1.4	.	1.7
CCC(=O)N1CC[C@@H]2[C@H]1c1cc(-c3cccc(F)c3)ccc1N(C)[C@H]2CO	.	-13.6	0.4	9.4[16.7 µM]	-9.9
COc1ccc(NC(=O)N(C)C[C@H]2Oc3ccc(NC(=O)c4ccncc4)cc3CC(=O)N([C@H](C)CO)C[C@@H]2C)cc1	-1.5	2.4	41.4*	-2.8[16.7 µM]	5.4
O=C(C[C@H]1CC[C@@H]2[C@H](COC[C@H](O)CN2C(=O)c2ccc(F)cc2)O1)Nc1ccc(-c2ccccc2)cc1	-0.4	-44.6	0.6	4.0[16.7 µM]	1.1
Cc1ccccc1N1Cc2ccccc2C1=O	37.4*	2.9	0.1	-0.3	0.4
CC(C)c1ccc(OCC(=O)NCc2ccccc2)cc1	-4.8	-22.2*	0.2	5.1	0.2
COc1ccc(CCn2c(O)cc3nn(-c4nc5ccccc5s4)c(=O)c-3c2C)cc1	2.4	-17.5*	19.2	.	.
COc1ccc(-c2cn(CC[C@@H]3CC[C@H](NC(=O)Cc4ccccn4)[C@@H](CO)O3)nn2)cc1	22.4*!	-0.2	-0.3	.	-0.1

Screening results (PubChem)
